Data taken from ChEMBL document CHEMBL1128222, “Novel inhibitors for multidrug resistance: 1,3,5-triazacycloheptanes” (J Med Chem, 1995).

Columns and labels:
[1] = tested on: P388/S; assay: In vitro relative vinblastin uptake into P388/s (murine leukemia) cells following 10 uM treatment.; format: functional, Mus musculus
How it was run: (§1)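 10^6 P388/S or P388/ADR cells in 1 mL of 20 mM Hepes-buffered medium, pH 7.4. They are incubated with 4.6 kBq [3H]vinblastine with or without 10 μM compound (DMSO final 1%) at 37 °C for 30 min. Cells are then chilled, pelleted at 2 °C and washed twice in cold PBS. They are solubilized in NaOH and counted. The value is uptake relative to untreated cells.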

[2] = tested on: P388/ADR; assay: In vitro relative vinblastin uptake into P388/ADR (murine leukemia/multidrug resistant) cells following 10 uM treatment.; format: functional, Mus musculus; how it was run: as §1
[3] = tested on: P388/S; assay: Evaluation of inhibitory activity and cisplatin against drug sensitive P388 cells (P388/S) cells; format: functional, cell-based, Mus musculus; details: Mus musculus, P388/S
How it was run: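 P388/S or P388/ADR cells at 10^5 cells/mL in RPMI-1640/10% FCS medium. They receive graded adriamycin, mitomycin C or cisplatin, alone or together with 2.5 μM modulator, for 48 h (DMSO final 0.25%). Growth is read by MTT and the antitumor-drug IC50 is reported.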

[4] = tested on: P388/ADR; assay: Evaluation of inhibitory activity and adriamycin against multidrug resistant P388 cells (P388/ADR) cells; details: Mus musculus
[5] = tested on: P388/ADR; assay: Evaluation of inhibitory activity against multidrug resistant P388 cells (P388/ADR) cells; format: functional, cell-based, Mus musculus
How it was run: (§2)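 P388/S and P388/ADR murine leukemia cells are maintained by weekly intraperitoneal passage in female CDF1 mice. For the assay they are seeded at 10^5 cells/mL in RPMI-1640 with 10% FCS, 20 μM β-mercaptoethanol and 100 μg/mL kanamycin. Vinblastine is given with or without modulator (0–5.0 μM; DMSO final 0.25%) for 48 h. Growth is read by MTT and vinblastine IC50 is reported.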

[6] = tested on: P388/S; assay: (§3) Evaluation of inhibitory activity against drug sensitive P388 cells (P388/S) cells; format: functional, cell-based; details: Mus musculus; how it was run: as §2
[7] = tested on: P388/S; assay: as §3; format: functional, cell-based, Mus musculus; how it was run: as §2

Compound | Relative uptake [1] | Relative uptake [2] | further results
Clc1ccc(CNCCNCc2ccc(Cl)cc2)cc1 | 1.04 | 2.62 | –
COc1ccc(CN2CCN(Cc3ccc(OC)c(OC)c3)C(=S)NC2=S)cc1OC | 1.21 | 5.26 | –
S=C1NC(=S)N(Cc2ccccc2)CCN1Cc1ccccc1 | 1.26 | 4.16 | –
COc1ccc(CCN(C)CCCC(C#N)(c2ccc(OC)c(OC)c2)C(C)C)cc1OC (stereo not given) [VERAPAMIL] | 1.02 | 5.7 | –
CSC1=NC(=O)N(Cc2ccccc2)CCN1Cc1ccccc1 | 1.37 | 2.13 | –
COc1ccc(CN2CCN(Cc3ccc(OC)c(OC)c3)C(=O)NC2=O)cc1OC | 0.93 | 1.16 | –
COc1cccc2c1C(=O)c1c(O)c3c(c(O)c1C2=O)C[C@@](O)(C(=O)CO)C[C@@H]3OC1C[C@H](N)[C@H](O)[C@H](C)O1.CSC1=NC(=O)N(Cc2ccc(Cl)cc2)CCN1Cc1ccc(Cl)cc1 (stereo not given in full) | – | – | IC50 [3]: 13 nM; IC50 [4]: 90 nM
COc1ccc(CN2CCCN(Cc3ccc(OC)c(OC)c3)C(=O)NC2=O)cc1OC | 1.06 | 1.11 | –
CO[C@@]12[C@H](COC(N)=O)C3=C(C(=O)C(C)=C(N)C3=O)N1C[C@@H]1N[C@@H]12 [MITOMYCIN] | – | – | IC50 ([5]; Mus musculus, P388/ADR): 535 nM; IC50 [6]: 48 nM
O=C1NC(=O)N(Cc2ccc(Cl)cc2)CCN1Cc1ccc(Cl)cc1 | 1.22 | 3.44 | –
O=C1NC(=O)N(Cc2ccccc2)CCN1Cc1ccccc1 | 1.09 | 1.41 | –
CISPLATIN | – | – | IC50 [7]: 48 nM; IC50 ([5]; p388/adr): 61 nM
S=C1NC(=S)N(Cc2ccc(Cl)cc2)CCN1Cc1ccc(Cl)cc1 | 1.48 | 6 | –
COc1cccc2c1C(=O)c1c(O)c3c(c(O)c1C2=O)C[C@@](O)(C(=O)CO)C[C@@H]3O[C@H]1C[C@H](N)[C@H](O)[C@H](C)O1 [DOXORUBICIN] | – | – | IC50 ([5]; Mus musculus, P388/ADR): 360 nM; IC50 [6]: 19 nM
O=C1NC(=O)N(Cc2ccc(Cl)cc2)CCCN1Cc1ccc(Cl)cc1 | 1.17 | 2.86 | –
